ChEMBL document CHEMBL1154100, “Tetrahydroisoquinolines as dopaminergic ligands: 1-Butyl-7-chloro-6-hydroxy-tetrahydroisoquinoline, a new compound with antidepressant-like activity in mice” (Bioorg Med Chem, 2009)
Calls of active or inactive are those of the source. No cut-off for these calls is given here.

Columns and labels:
[1] = target: Sodium-dependent dopamine transporter (Rattus norvegicus) (UniProt P23977); experiment: Inhibition of DAT in Wistar rat striatal synaptosomes at 100 uM by [3H]dopamine uptake assay; type: subcellular; details: Brain
Method in brief: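 Synaptosomes were prepared from female Wistar rat striatum at 0–4 °C. Tissue was homogenized in 0.32 M sucrose, spun twice at 1000g for 10 min, and the pooled supernatants were spun at 16,000g for 30 min. The pellet was taken up in Krebs medium (pH 7.6, with glucose). Samples were preincubated for 10 min at 37 °C with pargyline, then given 0.5 nM final [³H]dopamine for 10 min. Uptake was stopped by ice-cold dilution and rapid fiberglass filtration.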

[2] = target: D(2) dopamine receptor (Rattus norvegicus, UniProt P61169); experiment: Displacement of [3H]raclopride from dopamine D2 receptor in Wistar rat striatal membrane by liquid scintillation counting; type: cell membranes, Striatum
Method in brief: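 Striata from female Wistar rats (200–220 g) were homogenized in 50 mM Tris-HCl (pH 7.4) and centrifuged twice at 49,000g for 15 min at 4 °C. Membranes were resuspended in Tris buffer containing 120 mM NaCl, 2 mM CaCl₂, 5 mM KCl, 1 mM MgCl₂ and 0.1% ascorbic acid (pH 7.4). Samples were filtered, washed with cold buffer and counted by scintillation. Ki was derived using a [³H]raclopride KD of 1,25 nM, from 3–6 determinations run in duplicate.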

[3] = species: Rattus norvegicus; experiment: Selectivity for Wistar rat dopamine D2 receptor over Wistar rat dopamine D1 receptor
[4] = target: D(1A) dopamine receptor (Rattus norvegicus, UniProt P18901); experiment: Displacement of [3H]SCH23390 from dopamine D1 receptor in Wistar rat striatal membrane by liquid scintillation counting; type: cell membranes, Striatum
Method in brief: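 Female Wistar rat striatum homogenized in 50 mM Tris-HCl pH 7.4, then washed twice at 49,000g. Membranes were resuspended in Tris-ions buffer (NaCl, CaCl2, KCl, MgCl2, 0.1% ascorbate). [3H]-SCH23390 displacement was read by filtration and scintillation counting. Ki was derived using KD 0.36 nM; 3–6 independent runs in duplicate, mean SEM.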

[5] = system: Mus musculus; experiment: Antidepressant-like activity in NMRI mouse assessed as reduction in immobility time at 16 mg/kg, ip by forced swimming test relative to control; type: functional; set-up: scale not given: the % may be the effect or the level left; details: route intraperitoneal
Method in brief: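 Naive male NMRI mice (25–30 g) were used in randomized groups of n = 10 and tested in the dark phase. Injections (10 mL/kg) were given 30 min before testing, and saline was the vehicle. Each animal, not pre-tested, swam for 6 min in a cylinder 12 cm wide holding 13 cm of water at 23–24 °C. Immobility was scored over the last 4 min, and groups were compared with ANOVA and Fisher PLSD.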

D(2) dopamine receptor, sequence (P61169 whole entry): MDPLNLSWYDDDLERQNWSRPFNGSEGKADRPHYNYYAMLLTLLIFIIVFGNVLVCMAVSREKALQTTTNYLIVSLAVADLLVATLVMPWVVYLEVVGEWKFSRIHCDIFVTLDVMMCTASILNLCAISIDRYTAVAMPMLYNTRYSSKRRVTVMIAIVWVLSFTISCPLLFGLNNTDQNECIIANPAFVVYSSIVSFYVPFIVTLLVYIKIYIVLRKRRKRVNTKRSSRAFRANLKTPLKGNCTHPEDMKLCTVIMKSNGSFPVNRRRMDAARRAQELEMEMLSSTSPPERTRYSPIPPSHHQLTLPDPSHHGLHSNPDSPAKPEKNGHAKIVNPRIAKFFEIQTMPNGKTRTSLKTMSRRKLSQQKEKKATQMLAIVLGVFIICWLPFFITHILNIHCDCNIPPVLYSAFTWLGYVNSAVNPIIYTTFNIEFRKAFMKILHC
D(1A) dopamine receptor, sequence (P18901 whole entry): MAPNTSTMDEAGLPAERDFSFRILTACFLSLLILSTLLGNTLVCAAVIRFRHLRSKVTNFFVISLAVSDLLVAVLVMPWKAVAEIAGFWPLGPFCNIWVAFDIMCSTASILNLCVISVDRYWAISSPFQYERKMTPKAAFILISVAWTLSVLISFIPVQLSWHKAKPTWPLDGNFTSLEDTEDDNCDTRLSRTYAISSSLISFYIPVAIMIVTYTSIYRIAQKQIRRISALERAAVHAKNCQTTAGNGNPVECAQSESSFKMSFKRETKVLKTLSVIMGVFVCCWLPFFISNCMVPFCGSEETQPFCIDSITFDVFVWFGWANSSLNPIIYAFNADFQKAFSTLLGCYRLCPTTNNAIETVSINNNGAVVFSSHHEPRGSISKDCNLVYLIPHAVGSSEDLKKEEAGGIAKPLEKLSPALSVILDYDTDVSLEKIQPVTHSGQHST
Sodium-dependent dopamine transporter (Rattus norvegicus), sequence (P23977 whole entry): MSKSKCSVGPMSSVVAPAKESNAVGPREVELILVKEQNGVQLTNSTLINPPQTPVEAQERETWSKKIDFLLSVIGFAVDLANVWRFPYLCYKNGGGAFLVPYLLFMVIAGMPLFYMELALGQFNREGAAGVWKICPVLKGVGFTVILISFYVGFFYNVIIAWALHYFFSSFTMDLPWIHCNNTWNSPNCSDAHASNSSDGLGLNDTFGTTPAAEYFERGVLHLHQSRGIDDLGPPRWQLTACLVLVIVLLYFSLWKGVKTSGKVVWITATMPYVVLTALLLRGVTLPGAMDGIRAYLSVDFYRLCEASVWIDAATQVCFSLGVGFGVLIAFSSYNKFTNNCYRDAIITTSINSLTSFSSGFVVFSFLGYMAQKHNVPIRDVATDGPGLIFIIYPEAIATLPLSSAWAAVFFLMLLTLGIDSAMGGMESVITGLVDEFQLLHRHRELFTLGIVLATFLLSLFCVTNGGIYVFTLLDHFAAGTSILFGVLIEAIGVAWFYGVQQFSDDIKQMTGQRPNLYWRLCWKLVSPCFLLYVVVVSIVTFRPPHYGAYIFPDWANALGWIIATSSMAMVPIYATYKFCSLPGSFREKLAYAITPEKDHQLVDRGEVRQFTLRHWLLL

| Structure (SMILES) | Activity [1] | Ki ([2]; read-out: Ki) [nM] | fold change (FC) [3] | Ki [4] [nM] | Ki ([2]; read-out: pKi (converted)) [nM] | Activity [5] [%] |
| --- | --- | --- | --- | --- | --- | --- |
| CCCCC1NCCc2cc(Cl)c(O)cc21 (stereo not drawn) | inactive | 91 | 17 | 1210 | – | – |
| CCCCC1c2cc(OC)c(Cl)cc2CCN1C (stereo not drawn) | inactive | – | 2.7 | 7280 | 3770 | – |
| CN(C)CCCN1c2ccccc2CCc2ccccc21 [IMIPRAMINE] | – | – | – | – | – | 32 |
| Oc1cc2c(cc1Cl)CCNC2c1ccccc1 (stereo not drawn) | inactive | – | 0.2 | 247 | 1120 | – |
